Data published in ChEMBL document CHEMBL1139462, “Identification of novel and improved antimitotic agents derived from noscapine” (J Med Chem, 2005).
pEC50: −log10 of the molar value. Activity calls are given as the source filed them. The calls are words filed in the database; no cut-off is given here.

Experiments:
[1] = system: Mus musculus; assay: (§1) Half life in mouse at 2 mg/kg, iv; assay type: ADME, organism-based; parameters: dose 2 mg/kg, route intravenous; details: in vivo
[2] = system: A549; assay: Effect on cell growth in A549 cells by MTS assay; assay type: functional, cell-based; details: Homo sapiens
[3] = AUC in mouse at 20 mg/kg, po; assay type: ADME, organism-based; parameters: dose 20 mg/kg, route oral; details: plasma
[4] = target: Tubulin; assay: Inhibition of tubulin polymerization; assay type: protein-complex assay, Homo sapiens
[5] = Cell cycle arrest in HEK293EBNA cells by accumulation at G2/M phase cell at 50 uM relative to DMSO; assay type: functional, cell-based; details: Homo sapiens, HEK293-EBNA
Outline: (§2)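 HEK293 cells were exposed to compound for 16 h at the stated concentration, then analyzed by FACS for cell-cycle distribution (G1, S and G2/M fractions). Profiles were compared with a 0.5% DMSO vehicle control.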

[6] = system: Mus musculus; assay: (§3) Volume of distribution in mouse at 2 mg/kg, iv; assay type: ADME, organism-based; parameters: dose 2 mg/kg, route intravenous; details: in vivo
[7] = Cell cycle arrest in HEK293EBNA cells by accumulation at G1 phase cell at 50 uM relative to DMSO; assay type: functional, cell-based; details: Homo sapiens, HEK293-EBNA; outline: as §2
[8] = Bioavailability in mouse at 20 mg/kg, po; assay type: ADME, organism-based; details: in vivo
[9] = AUC in mouse at 2 mg/kg, iv; assay type: ADME, organism-based; parameters: dose 2 mg/kg, route intravenous; details: plasma
[10] = Cell cycle arrest in HEK293EBNA cells by accumulation at S phase cell at 50 uM relative to DMSO; assay type: functional, cell-based; details: Homo sapiens, HEK293-EBNA; outline: as §2
[11] = Cell cycle arrest in HEK293EBNA cells by accumulation at G2/M phase cell at 1 uM relative to DMSO; assay type: functional, cell-based; details: Homo sapiens, HEK293-EBNA; outline: as §2
[12] = Clearance in mouse at 2 mg/kg, iv; assay type: ADME, organism-based; parameters: dose 2 mg/kg, route intravenous; details: in vivo
Outline: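 Pharmacokinetics were measured in mice, with an intravenous dose of 2 mg/kg; the study's oral arm used 20 mg/kg po.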

[13] = Cell cycle arrest in HEK293EBNA cells by accumulation at G1 phase cell at 1 uM relative to DMSO; assay type: functional, cell-based; details: Homo sapiens, HEK293-EBNA; outline: as §2
[14] = Cell cycle arrest in HEK293EBNA cells by accumulation at S phase cell at 1 uM relative to DMSO; assay type: functional, cell-based; details: Homo sapiens, HEK293-EBNA; outline: as §2
[15] = as §1; assay type: ADME, organism-based; parameters: dose 2 mg/kg, route intravenous; details: in vivo
[16] = as §3; assay type: ADME, organism-based; parameters: dose 2 mg/kg, route intravenous; details: in vivo, read-out: Vdss
[17] = system: NIH3T3; assay: Effect on cell growth in nondividing Swiss 3T3 cells at 50 uM by MTS assay; assay type: functional, cell-based; details: Mus musculus
[18] = system: A549; assay: Effect on cell growth in A549 cells by colony-forming assay; assay type: functional, cell-based; details: Homo sapiens
[19] = Cell cycle arrest in HEK293EBNA cells by accumulation at S phase cell at 0.1 uM relative to DMSO; assay type: functional, cell-based; details: Homo sapiens, HEK293-EBNA
Outline: (§4)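 HEK293 cells were exposed for 16 h to compound or to a 0.5% DMSO vehicle control. Cell-cycle phase distribution (G1, S, G2/M) was determined by FACS analysis and compared with the DMSO profile.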

[20] = Cell cycle arrest in HEK293EBNA cells by accumulation at G1 phase cell at 0.1 uM relative to DMSO; assay type: functional, cell-based; details: Homo sapiens, HEK293-EBNA; outline: as §4
[21] = system: NIH3T3; assay: Effect on cell growth in nondividing Swiss 3T3 cells at 3 uM by MTS assay; assay type: functional, cell-based; details: Mus musculus
Outline: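 Swiss 3T3 cells were tested in either a dividing or a nondividing state. Growth was read out by MTS assay, and an EC50 was derived for the dividing cells.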

[22] = Cell cycle arrest in HEK293EBNA cells by accumulation at G2/M phase cell at 0.1 uM relative to DMSO; assay type: functional, cell-based; details: Homo sapiens, HEK293-EBNA; outline: as §4
[23] = Cell cycle arrest in HEK293EBNA cells by accumulation at S phase cell at 0.5 uM relative to DMSO; assay type: functional, cell-based; details: Homo sapiens, HEK293-EBNA; outline: as §2
[24] = Cell cycle arrest in HEK293EBNA cells by accumulation at G2/M phase cell at 0.5 uM relative to DMSO; assay type: functional, cell-based; details: Homo sapiens, HEK293-EBNA; outline: as §2
[25] = Cell cycle arrest in HEK293EBNA cells by accumulation at G1 phase cell at 0.5 uM relative to DMSO; assay type: functional, cell-based; details: Homo sapiens, HEK293-EBNA; outline: as §2
[26] = Cell cycle arrest in HEK293EBNA cells by accumulation at G1 phase cell at 10 uM relative to DMSO; assay type: functional, cell-based; details: Homo sapiens, HEK293-EBNA; outline: as §4
[27] = Cell cycle arrest in HEK293EBNA cells by accumulation at G2/M phase cell at 10 uM relative to DMSO; assay type: functional, cell-based; details: Homo sapiens, HEK293-EBNA; outline: as §4
[28] = Cell cycle arrest in HEK293EBNA cells by accumulation at S phase cell at 10 uM relative to DMSO; assay type: functional, cell-based; details: Homo sapiens, HEK293-EBNA; outline: as §4
[29] = Cell cycle arrest in HEK293EBNA cells by accumulation at S phase cell at 5 uM relative to DMSO; assay type: functional, cell-based; details: Homo sapiens, HEK293-EBNA; outline: as §2
[30] = Cell cycle arrest in HEK293EBNA cells by accumulation at G1 phase cell at 5 uM relative to DMSO; assay type: functional, cell-based; details: Homo sapiens, HEK293-EBNA; outline: as §2
[31] = Cell cycle arrest in HEK293EBNA cells by accumulation at G2/M phase cell at 5 uM relative to DMSO; assay type: functional, cell-based; details: Homo sapiens, HEK293-EBNA; outline: as §2

## COc1ccc2c(c1OC)C(=O)O[C@@H]2[C@H]1c2c(cc3c(c2OC)OCO3)CCN1C [NOSCAPINE]
[1]
  t1/2: 0.833 h
[2]
  pEC50: 4.60
[3]
  AUC: 524 ng·h/mL
[4]
  pEC50: < 4.30
[5]
  Activity: 50%
[6]
  Vdss: 15.53 L/kg
[7]
  Activity: 19%
[8]
  bioavailability: 14.1%
[9]
  AUC: 345 ng·h/mL
[10]
  Activity: 31%

## COc1ccc2c(c1O)C(=O)O[C@@H]2[C@H]1c2c(cc3c(c2OC)OCO3)CCN1C
[11]
  Activity: 88%
[12]
  clearance: 101 mL/min/kg
[13]
  Activity: 3%
[14]
  Activity: 9%
[15]
  half-life: 2.79 h
[2]
  pEC50: 6.22
[3]
  AUC: 740 ng·h/mL
[4]
  pEC50: 6.15
[16]
  Vd: 28.1 L/kg
[17]
  Activity: inactive
[18]
  pEC50: 6.30
[8]
  bioavailability: 22%
[9]
  AUC: 331 ng·h/mL

## COc1ccc2c(c1N)C(=O)O[C@@H]2[C@H]1c2c(cc3c(c2OC)OCO3)CCN1C
[19]
  Activity: 7%
[12]
  clearance: 95.3 mL/min/kg
[20]
  Activity: 1%
[15]
  half-life: 1.04 h
[2]
  pEC50: 7.01
[3]
  AUC: 391 ng·h/mL
[4]
  pEC50: 6.52
[21]
  Activity: inactive
[16]
  Vd: 8.47 L/kg
[18]
  pEC50: 7.08
[8]
  bioavailability: 11.4%
[9]
  AUC: 350 ng·h/mL
[22]
  Activity: 92%

## CNc1c(OC)ccc2c1C(=O)O[C@@H]2[C@H]1c2c(cc3c(c2OC)OCO3)CCN1C
[23]
  Activity: 25%
[24]
  Activity: 67%
[25]
  Activity: 8%

## CC[C@]1(O)C[C@@H]2CN(CCc3c([nH]c4ccccc34)[C@@](C(=O)OC)(c3cc4c(cc3OC)N(C)[C@H]3[C@@](O)(C(=O)OC)[C@H](OC(C)=O)[C@]5(CC)C=CCN6CC[C@]43[C@@H]65)C2)C1 [VINBLASTINE]
[2]
  pEC50: 9.05
[18]
  pEC50: 9.30

## COc1cc2c(c(OC)c1OC)-c1ccc(OC)c(=O)cc1[C@@H](NC(C)=O)CC2
[26]
  Activity: 3%
[27]
  Activity: 83%
[28]
  Activity: 14%

## COc1ccc2c(c1)C(=O)O[C@@H]2[C@H]1c2c(cc3c(c2OC)OCO3)CCN1C
[11]
  Activity: 90%
[13]
  Activity: 4%
[14]
  Activity: 6%

## COc1ccc2c(c1N)C(=O)O[C@@H]2[C@H]1c2c(c(Br)c3c(c2OC)OCO3)CCN1C
[11]
  Activity: 81%
[13]
  Activity: 4%
[14]
  Activity: 15%

## COc1ccc2c(c1OS(=O)(=O)C(F)(F)F)C(=O)O[C@@H]2[C@H]1c2c(cc3c(c2OC)OCO3)CCN1C
[5]
  Activity: 9%
[7]
  Activity: 56%
[10]
  Activity: 35%

## COc1ccc2c(c1S)C(=O)O[C@@H]2[C@H]1c2c(cc3c(c2OC)OCO3)CCN1C
[29]
  Activity: 7%
[30]
  Activity: 3%
[31]
  Activity: 90%

## COc1ccc2c(c1NCc1ccccc1)C(=O)O[C@@H]2[C@H]1c2c(cc3c(c2OC)OCO3)CCN1C
[29]
  Activity: 29%
[30]
  Activity: 8%
[31]
  Activity: 63%
